In ChEMBL document CHEMBL1144120, “In vitro evaluation of antifungal properties of phenylpropanoids and related compounds acting against dermatophytes” (1999):
Values after ≈ are worked out from the molar mass of the structure shown. Active and inactive are the calls of the source. The calls are words filed in the database; no cut-off is given here.

Assays:
[1] = tested on: Trichophyton mentagrophytes; experiment: Antifungal activity against Trichophyton mentagrophytes ATCC 9972 up to 50 ug/mL by agar dilution method; type: functional, organism-based
In short: (§1)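 Dermatophytes were tested by agar dilution on Sabouraud chloramphenicol agar in 96-well plates. DMSO stock solutions were serially two-fold diluted into the medium to give final concentrations of 0.10–50 µg/mL, with DMSO not exceeding 2%. Each well received 5 µL of spore suspension.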

Trichophyton rubrum [2] = experiment: Antifungal activity against Trichophyton rubrum C 113 up to 50 ug/mL by agar dilution method; type: functional, organism-based; in short: as §1
Epidermophyton floccosum [3] = experiment: Antifungal activity against Epidermophyton floccosum C 114 up to 50 ug/mL by agar dilution method; type: functional, organism-based; in short: as §1
Nannizzia gypsea [4] = experiment: Antifungal activity against Microsporum gypseum C 115 by agar dilution method; type: functional; in short: as §1
[5] = tested on: Trichophyton mentagrophytes; experiment: Antifungal activity against Trichophyton mentagrophytes ATCC by agar dilution method; type: functional; in short: as §1
Trichophyton rubrum [6] = experiment: Antifungal activity against Trichophyton rubrum C 113 by agar dilution method; type: functional; in short: as §1
Epidermophyton floccosum [7] = experiment: Antifungal activity against Epidermophyton floccosum C 114 by agar dilution method; type: functional; in short: as §1
Candida albicans = experiment: Antifungal activity against Candida albicans ATCC 10231 by agar dilution method; type: functional, organism-based
In short: (§2)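 Sabouraud chloramphenicol agar dilution in 96-well plates. Strains were grown on Sabouraud chloramphenicol agar slants for 48 h at 30 °C and suspended in sterile distilled water, adjusted to 10^6 viable cells/mL. DMSO stocks were serially two-fold diluted into the agar to give 0.10–50 µg/mL, with DMSO ≤2% final. 5 µL inoculum per well; incubated 24, 48 or 72 h at 30 °C per control growth; MIC recorded.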

Saccharomyces cerevisiae = experiment: Antifungal activity against Saccharomyces cerevisiae ATCC 9763 by agar dilution method; type: functional, organism-based; in short: as §2
Cryptococcus neoformans = experiment: Antifungal activity against Cryptococcus neoformans ATCC 32264 by agar dilution method; type: functional, organism-based; in short: as §2
Aspergillus flavus = experiment: Antifungal activity against Aspergillus flavus ATCC 9170 by agar dilution method; type: functional, organism-based; in short: as §2
Aspergillus fumigatus = experiment: Antifungal activity against Aspergillus fumigatus ATCC 26934 by agar dilution method; type: functional, organism-based; in short: as §2
Aspergillus niger = experiment: Antifungal activity against Aspergillus niger ATCC 9029 by agar dilution method; type: functional, organism-based; in short: as §2
Microsporum canis [8] = experiment: Antifungal activity against Microsporum canis C 112 by agar dilution method; type: functional; in short: as §1
Microsporum canis [9] = experiment: Antifungal activity against Microsporum canis C 112 up to 50 ug/mL by agar dilution method; type: functional, organism-based; in short: as §1
Nannizzia gypsea [10] = experiment: Antifungal activity against Microsporum gypseum C 115 up to 50 ug/mL by agar dilution method; type: functional, organism-based; in short: as §1

Structure (SMILES) | Activity [1] | Activity (Trichophyton rubrum [2]) | Activity (Epidermophyton floccosum [3]) | MIC (Nannizzia gypsea [4]) | MIC [5] | MIC (Trichophyton rubrum [6]) | MIC (Epidermophyton floccosum [7]) | Activity (Candida albicans) | Activity (Saccharomyces cerevisiae) | Activity (Cryptococcus neoformans) | Activity (Aspergillus flavus) | Activity (Aspergillus fumigatus) | Activity (Aspergillus niger) | MIC (Microsporum canis [8]) | Activity (Microsporum canis [9]) | Activity (Nannizzia gypsea [10])
CCC(=O)c1cc(OC)c(OC)c(OC)c1 | inactive | inactive | inactive | > 50 µg/mL | > 50 µg/mL | > 50 µg/mL | > 50 µg/mL | inactive | inactive | inactive | inactive | inactive | inactive | > 50 µg/mL | inactive | inactive
CC(Cl)C(=O)c1cc2ccccc2c2ccccc12 (configuration not stated) | inactive | inactive | inactive | 10 µg/mL (≈ 37.2 µM) | 3 µg/mL (≈ 11.2 µM) | 1.5 µg/mL (≈ 5.58 µM) | 15 µg/mL (≈ 55.8 µM) | inactive | inactive | inactive | inactive | inactive | inactive | 3 µg/mL (≈ 11.2 µM) |  | inactive
CCC(O)c1cc(OC)c(OC)c(OC)c1 (configuration not stated) | inactive | inactive | inactive | > 50 µg/mL | > 50 µg/mL | > 50 µg/mL | 50 µg/mL (≈ 221 µM) | inactive | inactive | inactive | inactive | inactive | inactive | 50 µg/mL (≈ 221 µM) | inactive | inactive
COc1ccc(C(=O)C(C)C)cc1OC | inactive | inactive | inactive | > 50 µg/mL | > 50 µg/mL | 50 µg/mL (≈ 240 µM) | 50 µg/mL (≈ 240 µM) | inactive | inactive | inactive | inactive | inactive | inactive | > 50 µg/mL | inactive | inactive
CC(Cl)C(=O)c1ccccc1 (configuration not stated) | inactive | inactive | inactive | 20 µg/mL (≈ 119 µM) | 10 µg/mL (≈ 59.3 µM) | 12.5 µg/mL (≈ 74.1 µM) | 15 µg/mL (≈ 89 µM) | inactive | inactive | inactive | inactive | inactive | inactive | 6.25 µg/mL (≈ 37.1 µM) | inactive | inactive
c1ccc2ccccc2c1 [NAPHTHALENE] |  |  |  | > 50 µg/mL | > 50 µg/mL | > 50 µg/mL | > 50 µg/mL | inactive | inactive | inactive | inactive | inactive | inactive | > 50 µg/mL |  | 
CCC(O)c1ccc2ccccc2c1 (configuration not stated) | inactive | inactive | inactive | 40 µg/mL (≈ 215 µM) | 25 µg/mL (≈ 134 µM) | 40 µg/mL (≈ 215 µM) | 40 µg/mL (≈ 215 µM) | inactive | inactive | inactive | inactive | inactive | inactive | 50 µg/mL (≈ 268 µM) | inactive | inactive
COc1ccc([C@H](O)[C@H](C)Br)cc1OC | inactive | inactive | inactive | > 50 µg/mL | > 50 µg/mL | > 50 µg/mL | 50 µg/mL (≈ 182 µM) | inactive | inactive | inactive | inactive | inactive | inactive | > 50 µg/mL | inactive | inactive
CCC(=O)c1cc2ccccc2c2ccccc12 |  |  |  | 6.25 µg/mL (≈ 26.7 µM) | 3 µg/mL (≈ 12.8 µM) | 6.25 µg/mL (≈ 26.7 µM) | 20 µg/mL (≈ 85.4 µM) | inactive | inactive | inactive | inactive | inactive | inactive | 3 µg/mL (≈ 12.8 µM) |  | 
c1ccc2c(c1)ccc1ccccc12 [PHENANTHRENE] |  |  |  | > 50 µg/mL | > 50 µg/mL | > 50 µg/mL | > 50 µg/mL | inactive | inactive | inactive | inactive | inactive | inactive | > 50 µg/mL |  | 
CC(Br)C(=O)C1CCCCC1 (configuration not stated) |  |  |  | > 50 µg/mL | 50 µg/mL (≈ 228 µM) | > 50 µg/mL | > 50 µg/mL | inactive | inactive | inactive | inactive | inactive | inactive | > 50 µg/mL |  | 
CC(C)C(O)c1ccc2ccccc2c1 (configuration not stated) |  | inactive |  | 25 µg/mL (≈ 125 µM) | 12.5 µg/mL (≈ 62.4 µM) | 12.5 µg/mL (≈ 62.4 µM) | 25 µg/mL (≈ 125 µM) | inactive | inactive | inactive | inactive | inactive | inactive | 25 µg/mL (≈ 125 µM) |  | 
CC(=O)N1CCN(c2ccc(OCC3COC(Cn4ccnc4)(c4ccc(Cl)cc4Cl)O3)cc2)CC1 (configuration not stated) [KETOCONAZOLE] |  |  |  | 6.25 µg/mL (≈ 11.8 µM) | 12.5 µg/mL (≈ 23.5 µM) | 15 µg/mL (≈ 28.2 µM) | 25 µg/mL (≈ 47 µM) | inactive | inactive | inactive | inactive | inactive | inactive | 15 µg/mL (≈ 28.2 µM) |  | 
CC(C)C(=O)c1cc2ccccc2c2ccccc12 |  |  |  | 20 µg/mL (≈ 80.5 µM) | 6.25 µg/mL (≈ 25.2 µM) | 20 µg/mL (≈ 80.5 µM) | 20 µg/mL (≈ 80.5 µM) | inactive | inactive | inactive | inactive | inactive | inactive | 20 µg/mL (≈ 80.5 µM) |  | 
C[C@@H]1[C@H](O)[C@@H](C)/C=C/C=C/C=C/C=C/C=C/C=C/C=C/[C@H](O[C@@H]2O[C@H](C)[C@@H](O)[C@H](N)[C@@H]2O)C[C@@H]2O[C@](O)(C[C@@H](O)C[C@@H](O)[C@H](O)CC[C@@H](O)C[C@@H](O)CC(=O)O[C@H]1C)C[C@H](O)[C@H]2C(=O)O [AMPHOTERICIN B] |  |  |  | 6.25 µg/mL (≈ 6.76 µM) | 6.25 µg/mL (≈ 6.76 µM) | 25 µg/mL (≈ 27.1 µM) | 0.3 µg/mL (≈ 0.325 µM) | inactive | inactive | inactive | inactive | inactive | inactive | > 50 µg/mL |  | 
CC(C)C(O)c1cc2ccccc2c2ccccc12 (configuration not stated) |  |  |  | 6.25 µg/mL (≈ 25 µM) | 6.25 µg/mL (≈ 25 µM) | 10 µg/mL (≈ 39.9 µM) | 10 µg/mL (≈ 39.9 µM) | inactive | inactive | inactive | inactive | inactive | inactive | 6.25 µg/mL (≈ 25 µM) |  | 
CC(Br)C(=O)c1ccc2c(c1)OCO2 (configuration not stated) | inactive |  |  | 25 µg/mL (≈ 97.2 µM) | 20 µg/mL (≈ 77.8 µM) | 12.5 µg/mL (≈ 48.6 µM) | 6.25 µg/mL (≈ 24.3 µM) | inactive | inactive | inactive | inactive | inactive | inactive | 3.12 µg/mL (≈ 12.1 µM) |  | 
COc1ccc(C(=O)C(C)Br)cc1OC (configuration not stated) | inactive | inactive |  | 40 µg/mL (≈ 146 µM) | 25 µg/mL (≈ 91.5 µM) | > 50 µg/mL | 3 µg/mL (≈ 11 µM) | inactive | inactive | inactive | inactive | inactive | inactive | 12.5 µg/mL (≈ 45.8 µM) |  | 
COc1ccc(C(=O)C(C)Cl)cc1OC (configuration not stated) | inactive |  |  | 12.5 µg/mL (≈ 54.7 µM) | 12.5 µg/mL (≈ 54.7 µM) | 10 µg/mL (≈ 43.7 µM) | 0.15 µg/mL (≈ 0.656 µM) | inactive | inactive | inactive | inactive | inactive | inactive | 3.12 µg/mL (≈ 13.6 µM) |  | 
COc1cc(C(=O)C(C)Br)cc(OC)c1OC (configuration not stated) | inactive | inactive |  | 50 µg/mL (≈ 165 µM) | 12.5 µg/mL (≈ 41.2 µM) | > 50 µg/mL | 8 µg/mL (≈ 26.4 µM) | inactive | inactive | inactive | inactive | inactive | inactive | 15 µg/mL (≈ 49.5 µM) |  | inactive
